Source: article PMC2754715 (Chemical biology & drug design, 2009)

Legend:
[1] = system: TNF-α secretion by LPS-stimulated THP-1 cells; assay: TNF-α secretion assay in LPS-stimulated THP-1 cells; assay type: cell-based, human; conditions: for Suppression of TNF-α secretion (in words): 50 μg/ml, Figure 2; for inhibition at 100 µg/mL: Homo sapiens, THP-1, read-out: % Inhibition of TNF-α secretion
Outline: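 THP-1 cells (RPMI-1640 with 0.05 mM 2-mercaptoethanol, 2 mM glutamine, 10% FBS) plated in log phase at 4 × 10^5/well. After 24 h, 50 nM PMA is added with test compound; after 24 h more, medium is replaced with compound-only medium. After 24 h, LPS 10 μg/ml is added, supernatants taken at 2 h, and human TNF-α measured by ELISA against the kit standard curve. Run in triplicate; % inhibition.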

[2] = system: TNF-α release from NIH3T3 cells; conditions: cited from earlier work
[3] = system: LPS-induced lethality in mice; assay: LPS-induced endotoxic shock model; assay type: in vivo; conditions: for Protection from lethal dose of LPS (mortality/morbidity): 40 mg/kg ip pretreatment, 24 h observation
Outline: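 C57 mice (8–12 weeks, 20–25 g, n = 8) get test compound i.p., then immediately a lethal i.p. LPS challenge. D-galactosamine (40 μg/g, as 4 μg/μL in DMSO) and E. coli LPS (0.25 μg/mouse, in 0.1 mL PBS with 1% BSA) are injected i.p. Controls get DMSO, then LPS. Mortality and morbidity are checked hourly for 24 h.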

THP-1 cells = assay: Cytotoxicity; assay type: cell-based, human; conditions: at concentrations active in the TNF-α secretion assay
TNF-α release in mice = conditions: cited from earlier work
IκB kinase (IKK) = conditions: kinase selectivity screening; cited from earlier work
Aurora B = conditions: kinase selectivity screening; cited from earlier work
[4] = system: DYRK1A (dual-specificity tyrosine-phosphorylated and regulated kinase 1A); conditions: kinase selectivity screening; cited from earlier work
[5] = system: MAPKAP-K3 (MAPK-activated protein kinase 3); conditions: kinase selectivity screening; cited from earlier work
[6] = system: PRAK (p38-regulated/activated kinase); conditions: kinase selectivity screening; cited from earlier work
Mouse plasma stability = assay type: in vitro ADME
Solubility = assay type: physicochemical
[7] = Chemical stability in aqueous buffer; assay type: physicochemical
[8] = Preliminary pharmacokinetic evaluation; assay type: in vivo, mice; conditions: for half-life: mouse, in vivo
LITAF = assay: Western blot of LITAF expression in cells; assay type: cell-based; conditions: Figure 6
Caco-2 = Caco-2 permeability; assay type: in vitro ADME

COC1=CC(=O)O[C@@H](CCc2ccccc2)C1 [Compound 2, dihydrokavain]
Suppression of TNF-α secretion (in words) [1]: reproducibly active | % Inhibition of TNF-α secretion ([1]; LPS-treated THP-1 cells, 100 μg/ml, replicates in parentheses): 95 (3) % | Inhibition of TNF-α release (in words) [2]: lower activity | Survival rate at 24 h ([3]; 40 mg/Kg ip pretreatment): 30% | Delay in time of death compared to vehicle treated animals ([3]; 40 mg/Kg ip, animals that died): about a two hour delay | Protection from lethal dose of LPS (mortality/morbidity) [3]: only partially protected | Cytotoxicity (THP-1 cells): did not show any cytotoxicity | Inhibition of TNF-α release in mice (in words) (TNF-α release in mice): most potent inhibitor

COc1ccc(C=CC(=O)c2c(O)cc(OC)cc2OC)cc1 [Compound 8, flavokavain A]
Inhibition of IKK (IκB kinase (IKK)): inhibits | Inhibition of Aurora B (Aurora B): inhibits | Inhibition of DYRK1A [4]: inhibits | Inhibition of MAPKAP-K3 [5]: inhibits | Inhibition of PRAK [6]: inhibits

COC1=CC(=O)OC(c2ccc(-c3ccccc3)cc2)C1 (stereo not drawn) [Compound 15, 6-(Biphenyl-4-yl)-4-methoxy-5,6-dihydro-2H-pyran-2-one]
inhibition at 100 µg/mL [1]: -9%

COC1=CC(=O)O[C@@H](/C=C/c2ccccc2)C1 [Compound 1, kavain]
Suppression of TNF-α secretion (in words) [1]: reproducibly active | inhibition at 100 µg/mL [1]: 98% | Mouse plasma stability, remaining (Mouse plasma stability; at 2h, 5 μM dose): 99% remaining at 2h (5 μM dose) | Stability in plasma (in words) (Mouse plasma stability; mouse plasma): good chemical stability | solubility (Solubility; PBS buffer, pH 7, aqueous buffer): > 500 µM | Solubility (in words) (Solubility; pH 7): highly soluble | Chemical stability (in words) ([7]; aqueous buffer): good chemical stability | Chemical Stability, degradation ([7]; at 1 hr, pH=7): <10% degradation at 1 hr, pH=7 | Protection from lethal dose of LPS (mortality/morbidity) [3]: no mortality or overt morbidity observed for at least 24 hours | Cytotoxicity (THP-1 cells): did not show any cytotoxicity | Clearance (in words) ([8]; following dosing, mice): rapidly cleared | half-life ([8]; iv, 1 mg/kg): < 15 min | half-life ([8]; po, 10 mg/kg): < 40 min | LITAF expression (LITAF): evidently do not | Caco-2 permeability, Papp(B→A)/Papp(A→B) (Caco-2): Papp(B→A)/Papp(A→B)=0.7 | Cell permeability (in words) (Caco-2; Caco-2 assay): high level of cell permeability

COc1cc2c(cc1O)CC[n+]1cc3c(OC)c(OC)ccc3cc1-2.[I-] [Jatrorrhizine iodide]
Protection from lethal dose of LPS (mortality/morbidity) [3]: render mice immune to endotoxic shock-mediated death | Health of surviving animals ([3]; 40 mg/kg ip, after 24h): poor health

COC1=CC(=O)O[C@@H](CCc2ccc3c(c2)OCO3)C1 [Compound 3, dihydromethysticin]
Suppression of TNF-α secretion (in words) [1]: essentially inactive | Suppression of TNF-α secretion (in words) ([1]; listed as dihydromethysticin): inactivity | inhibition at 100 µg/mL [1]: 37%

COC1=CC(=O)O[C@@H](/C=C/c2ccc3c(c2)OCO3)C1 [Compound 4, methysticin]
Suppression of TNF-α secretion (in words) [1]: essentially inactive | Suppression of TNF-α secretion (in words) ([1]; listed as methysticin): inactivity | inhibition at 100 µg/mL [1]: 43%

COC(=O)/C=C(\CC(O)c1ccc(-c2ccccc2)cc1)OC (stereo not drawn) [Compound 16, (E)-Methyl 5-(biphenyl-4-yl)-5-hydroxy-3-methoxypent-2-enoate]
Suppression of TNF-α secretion [1]: ≥ 50% | Dose response of TNF-α secretion suppression ([1]; Figure 5): dose-responsive manner | inhibition at 100 µg/mL [1]: 58% | LITAF expression (LITAF): nearly ablated LITAF expression
